{"source": "ChEMBL document CHEMBL4020839", "about": "“Class I HDAC Inhibitors Display Different Antitumor Mechanism in Leukemia and Prostatic Cancer Cells Depending on Their p53 Status” (J Med Chem, 2018)", "key": {"Histone deacetylase 2": {"molecular_target": "Histone deacetylase 2 (Homo sapiens, UniProt Q92769)", "sequence (Q92769 whole entry)": "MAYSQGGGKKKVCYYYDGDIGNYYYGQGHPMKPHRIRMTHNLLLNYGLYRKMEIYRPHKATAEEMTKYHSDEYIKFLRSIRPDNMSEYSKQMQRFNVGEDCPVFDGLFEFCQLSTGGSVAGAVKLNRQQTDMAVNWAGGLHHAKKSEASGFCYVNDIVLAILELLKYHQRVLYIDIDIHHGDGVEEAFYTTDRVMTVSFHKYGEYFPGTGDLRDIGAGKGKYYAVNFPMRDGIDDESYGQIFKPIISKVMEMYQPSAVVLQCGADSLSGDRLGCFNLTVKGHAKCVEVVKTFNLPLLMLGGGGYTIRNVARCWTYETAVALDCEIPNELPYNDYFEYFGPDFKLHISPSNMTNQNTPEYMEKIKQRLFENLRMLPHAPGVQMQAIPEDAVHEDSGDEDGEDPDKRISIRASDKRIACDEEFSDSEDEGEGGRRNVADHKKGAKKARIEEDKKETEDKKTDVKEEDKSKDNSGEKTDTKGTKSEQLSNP", "assay": "Inhibition of full length recombinant human C-terminal FLAG/His-tagged HDAC2 expressed in baculovirus expression system using Boc-Lys(acetyl)-AMC as substrate preincubated for 1 hr followed by substrate addition measured after 2 hrs by fluorescence assay", "method_in_brief": "(§1)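 Recombinant HDAC incubated with serial compound dilutions at 30 °C for 1 h. Reaction run 2 h at 30 °C, stopped with developer containing trypsin and TSA. Fluorescence read after 30 min at 360/460 nm. Inhibition relative to control wells; IC50 from variable-slope fit.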"}, "Histone deacetylase 5": {"molecular_target": "Histone deacetylase 5 (Homo sapiens, UniProt Q9UQL6)", "sequence (Q9UQL6 whole entry)": "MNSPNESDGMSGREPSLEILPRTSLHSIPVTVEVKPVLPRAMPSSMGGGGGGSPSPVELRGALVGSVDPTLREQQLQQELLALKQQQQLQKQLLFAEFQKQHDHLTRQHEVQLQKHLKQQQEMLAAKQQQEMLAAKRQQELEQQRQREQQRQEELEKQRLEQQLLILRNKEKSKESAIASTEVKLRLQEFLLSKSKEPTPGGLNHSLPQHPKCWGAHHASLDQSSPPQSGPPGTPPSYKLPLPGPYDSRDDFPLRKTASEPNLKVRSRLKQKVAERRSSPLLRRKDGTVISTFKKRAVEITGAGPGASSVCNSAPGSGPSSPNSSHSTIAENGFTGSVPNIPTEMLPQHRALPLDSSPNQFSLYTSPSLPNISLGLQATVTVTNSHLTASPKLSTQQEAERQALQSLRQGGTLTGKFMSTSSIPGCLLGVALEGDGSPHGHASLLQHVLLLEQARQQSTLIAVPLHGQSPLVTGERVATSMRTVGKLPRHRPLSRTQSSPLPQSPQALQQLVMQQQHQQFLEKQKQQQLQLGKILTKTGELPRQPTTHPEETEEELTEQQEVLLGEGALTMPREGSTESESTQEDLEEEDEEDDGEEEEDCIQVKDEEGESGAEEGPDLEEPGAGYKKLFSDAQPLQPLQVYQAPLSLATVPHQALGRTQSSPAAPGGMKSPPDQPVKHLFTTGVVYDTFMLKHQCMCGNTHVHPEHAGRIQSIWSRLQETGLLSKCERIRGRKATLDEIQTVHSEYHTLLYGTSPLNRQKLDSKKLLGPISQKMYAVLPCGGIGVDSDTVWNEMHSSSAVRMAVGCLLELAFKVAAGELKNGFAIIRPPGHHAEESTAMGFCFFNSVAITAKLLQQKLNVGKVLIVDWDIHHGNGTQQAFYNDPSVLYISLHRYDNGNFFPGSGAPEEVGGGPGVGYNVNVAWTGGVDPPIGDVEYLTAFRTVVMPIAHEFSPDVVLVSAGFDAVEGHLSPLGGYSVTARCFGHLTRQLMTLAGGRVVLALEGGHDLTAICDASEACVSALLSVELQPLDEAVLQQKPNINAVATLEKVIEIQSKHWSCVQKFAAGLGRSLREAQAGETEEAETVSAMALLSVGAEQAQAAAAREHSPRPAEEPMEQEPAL", "assay": "Inhibition of recombinant human HDAC5 expressed in baculovirus expression system using Boc-Lys(trifluoroacetyl)-AMC as substrate preincubated for 1 hr followed by substrate addition measured after 2 hrs by fluorescence assay", "method_in_brief": "as §1"}, "PC-3 [1]": {"system": "PC-3", "assay": "Induction of morphological changes in human PC3 cells at 2 to 10 uM after 48 hrs by phase contrast microscopic method", "assay_type": "functional, cell-based", "method_in_brief": "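PC-3 cells treated 48 h with vehicle (DMSO), 2 μM or 10 μM and examined by phase-contrast light microscopy for morphology. Representative of n = 2.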"}, "PC-3 [2]": {"system": "PC-3", "assay": "Downregulation of HDAC6 protein expression in human PC3 cells at 1 to 2 uM after 24 hrs by Western blot method", "assay_type": "functional, cell-based", "method_in_brief": "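MV4-11 (1,500,000/well) or PC-3 (300,000/well) grown 12 h, then treated 24 h at 1 and 2 μM, with 5 μM SAHA as reference. RIPA lysis, sonication and centrifugation, BCA normalization. NuPAGE 4–12% Bis-Tris gel in MES, transfer, primary antibodies 1/1000 overnight at 4 °C. Actin as loading control.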"}}, "note": "pIC50: −log10 of the molar value. Activity calls are given as the source filed them. The calls are words filed in the database; no cut-off is given here.", "data": [{"smiles": "CCCNNC(=O)c1ccc(NC(=O)[C@H](Cc2c[nH]c3ccccc23)NC(=O)c2ccc(OC)cc2)cc1", "values": [{"measurement": "pIC50", "setting": "Histone deacetylase 2", "result": 7.55}, {"measurement": "pIC50", "setting": "Histone deacetylase 5", "result": "< 4.30"}, {"measurement": "Activity", "setting": "PC-3 [1]", "result": "inactive"}, {"measurement": "Activity", "setting": "PC-3 [2]", "result": "inactive"}]}]}
